Active and inactive are the calls of the source. The rule behind the calls is not given here.
How the values were obtained:
[1] = Cytotoxicity against human SupT1 cells assessed as dead cells at 1 uM after 24 hrs; type: functional, SUP-T1
Procedure, shortened: (§1)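 Dienones added as DMSO solutions to cells in RPMI medium and incubated 24 h at 37°C. Cytotoxicity was scored as cell-membrane disruption by propidium iodide staining and expressed as percentage of dead cells, averaged over three independent experiments.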

[2] = Cytotoxicity against human HuT-102 cells assessed as dead cells at 1 uM after 24 hrs; type: functional; procedure, shortened: as §1
[3] = Cytotoxicity against human MOLT3 cells assessed as dead cells at 1 uM after 24 hrs; type: functional, MOLT-3; procedure, shortened: as §1
EL4 = assay: Cytotoxicity against mouse EL4 cells assessed as dead cells at 1 uM after 24 hrs; type: functional; procedure, shortened: as §1
[4] = Cytotoxicity against human NALM6 cells assessed as dead cells at 1 uM after 24 hrs; type: functional, NALM-6; procedure, shortened: as §1
Raji = assay: Cytotoxicity against human Raji cells assessed as dead cells at 1 uM after 24 hrs; type: functional; procedure, shortened: as §1
Ramos = assay: Cytotoxicity against human Ramos cells assessed as dead cells at 1 uM after 24 hrs; type: functional; procedure, shortened: as §1
BJAB = assay: Cytotoxicity against human BJAB cells assessed as dead cells at 1 uM after 24 hrs; type: functional; procedure, shortened: as §1
YT = assay: Cytotoxicity against human YT cells assessed as dead cells at 1 uM after 24 hrs; type: functional; procedure, shortened: as §1
MCF7 = assay: Cytotoxicity against human MCF7 cells assessed as dead cells at 1 uM after 24 hrs; type: functional; procedure, shortened: as §1
[5] = Cytotoxicity against human MDA231 cells assessed as dead cells at 1 uM after 24 hrs; type: functional, MDA-MB-231; procedure, shortened: as §1
HCC70 = assay: Cytotoxicity against human HCC70 cells assessed as dead cells at 1 uM after 24 hrs; type: functional; procedure, shortened: as §1
[6] = Cytotoxicity against human MCF10A cells assessed as dead cells at 1 uM after 24 hrs; type: cell-based; conditions: mcf-10a
Procedure, shortened: (§2)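 Compounds added from DMSO solutions to cells in medium (RPMI; DMEM for Hs-27 fibroblasts) and incubated 24 h at 37°C. Membrane disruption scored by propidium iodide uptake. Result is percentage of dead cells, average of three independent experiments.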

DU-145 = assay: Cytotoxicity against human DU145 cells assessed as dead cells at 1 uM after 24 hrs; type: functional; procedure, shortened: as §1
[7] = Cytotoxicity against human 22Rvl cells assessed as dead cells at 1 uM after 24 hrs; type: functional; procedure, shortened: as §1
LAPC4 = assay: Cytotoxicity against human LAPC4 cells assessed as dead cells at 1 uM after 24 hrs; type: functional; procedure, shortened: as §1
HS27 = assay: Cytotoxicity against human HS27 cells assessed as dead cells at 1 uM after 24 hrs; type: cell-based; conditions: hs27, 24 h; procedure, shortened: as §2
MOLT-4 [8] = assay: Ratio of melphalan IC50 to compound IC50 for human Molt4/C8 cells; type: functional; conditions: pooled result: one value given for 4 cell lines, strains, targets or settings
MOLT-4 [9] = assay: Ratio of curcumin IC50 to compound IC50 for human Molt4/C8 cells; type: functional; conditions: pooled result: one value given for 4 cell lines, strains, targets or settings
COLO 205 [10] = assay: Ratio of 5-fluorouracil IC50 to compound IC50 for human COLO205 cells; type: functional; conditions: pooled result: one value given for 5 cell lines, strains, targets or settings
RPMI-8226 = assay: Ratio of melphalan IC50 to compound IC50 for human RPMI8226 cells; type: functional; conditions: pooled result: one value given for 3 cell lines, strains, targets or settings
[11] = Antiproliferative activity against human Molt4/C8 cells after 72 hrs by coulter counting analysis; type: functional, cell-based; conditions: MOLT-4, 72 h
Procedure, shortened: (§3)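 Cells exposed to a range of concentrations in RPMI 1640 at 37°C for 72 h. Surviving cells counted by Coulter counter. IC50 taken from concentration-response curves, mean ± SD of at least three independent experiments.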

CCRF-CEM [12] = assay: Antiproliferative activity against human CEM cells after 72 hrs by coulter counting analysis; type: functional, cell-based; procedure, shortened: as §3
HeLa = assay: Antiproliferative activity against human HeLa cells after 72 hrs by coulter counting analysis; type: functional, cell-based; procedure, shortened: as §3
L1210 = assay: Antiproliferative activity against mouse L1210 cells after 72 hrs by coulter counting analysis; type: functional, cell-based; conditions: L1210, 72 h
[13] = Cytotoxicity against human NCI60 cells assessed as inhibition of tumor growth after 24 hrs; type: functional, cell-based; conditions: NCI60, 24 h
COLO 205 [14] = assay: Cytotoxicity against human COLO205 cells assessed as inhibition of tumor growth after 24 hrs; type: functional, cell-based; conditions: COLO 205, 24 h
HCC 2998 = assay: Cytotoxicity against human HCC2998 cells assessed as inhibition of tumor growth after 24 hrs; type: functional, cell-based; conditions: HCC 2998, 24 h
[15] = Cytotoxicity against human HCT15 cells assessed as inhibition of tumor growth after 24 hrs; type: functional, cell-based; conditions: HCT-15, 24 h
KM12 = assay: Cytotoxicity against human KM12 cells assessed as inhibition of tumor growth after 24 hrs; type: functional, cell-based; conditions: KM12, 24 h
SW-620 = assay: Cytotoxicity against human SW620 cells assessed as inhibition of tumor growth after 24 hrs; type: functional, cell-based; conditions: SW-620, 24 h
HL-60(TB) = assay: Antileukemic activity against human HL-60(TB) cells assessed as inhibition of tumor growth after 24 hrs; type: functional, cell-based; conditions: HL-60, 24 h
K562 = assay: Antileukemic activity against human K562 cells assessed as inhibition of tumor growth after 24 hrs; type: functional, cell-based; conditions: K562, 24 h
[16] = Antileukemic activity against human RPMI8226 cells assessed as inhibition of tumor growth after 24 hrs; type: functional, cell-based; conditions: rpmi-8226
SR = assay: Antileukemic activity against human SR cells assessed as inhibition of tumor growth after 24 hrs; type: functional, cell-based
Jurkat = assay: Cytotoxicity against human Jurkat cells assessed as dead cells at 1 uM after 24 hrs; type: functional; procedure, shortened: as §1
CCRF-CEM [17] = assay: Cytotoxicity against human CEM cells assessed as dead cells at 1 uM after 24 hrs; type: functional; procedure, shortened: as §1
CCRF-CEM [18] = assay: Induction of apoptosis in human CEM T-lymphocytes assessed as necrotic cells at 1 uM after 24 hrs by Annexin V/propidium iodide staining-based FITC analysis (reference value: 0.2%); type: functional
CCRF-CEM [19] = assay: Induction of apoptosis in human CEM T-lymphocytes assessed as late apoptotic cells at 1 uM after 24 hrs by Annexin V/propidium iodide staining-based FITC analysis (reference value: 0.8%); type: functional
CCRF-CEM [20] = assay: Induction of apoptosis in human CEM T-lymphocytes assessed as viable cells at 1 uM after 24 hrs by Annexin V/propidium iodide staining-based FITC analysis (reference value: 93.4%); type: functional; conditions: read-out: Activity
CCRF-CEM [21] = assay: Induction of apoptosis in human CEM T-lymphocytes assessed as early apoptotic cells at 1 uM after 24 hrs by Annexin V/propidium iodide staining-based FITC analysis (reference value: 5.6%); type: functional
CCRF-CEM [22] = assay: Induction of apoptosis in human CEM T-lymphocytes assessed as caspase3 activation at necrotic cell stage at 1 uM after 8 hrs by flow cytometric analysis (reference value: 0%); type: functional
CCRF-CEM [23] = assay: Induction of apoptosis in human CEM T-lymphocytes assessed as late apoptotic at necrotic cell stage at 1 uM after 8 hrs by flow cytometric analysis (reference value: 0%); type: functional
CCRF-CEM [24] = assay: Induction of apoptosis in human CEM T-lymphocytes assessed as viable at necrotic cell stage at 1 uM after 8 hrs by flow cytometric analysis (reference value: 95.7%); type: functional
CCRF-CEM [25] = assay: Induction of apoptosis in human CEM T-lymphocytes assessed as early apoptotic at necrotic cell stage at 1 uM after 8 hrs by flow cytometric analysis (reference value: 4.3%); type: functional
CCRF-CEM [26] = assay: Cytotoxicity against human CEM T-lymphocytes assessed as mitochondrial membrane depolarization at 1 uM after 8 hrs by JC-1 red/green staining analysis; type: functional, cell-based
Procedure, shortened: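 CEM cells (RPMI-1640, 10% FBS, 50,000 per well) were exposed to 1 μM compound for 8 h at 37°C, 5% CO2, in triplicate. They were then stained with 2 μM JC-1; the red signal marks polarized mitochondria and the green signal marks depolarized ones. Green-emitting cells were counted by flow cytometry, about 10,000 events. Controls: untreated, DMSO and CCCP 50 μM.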

COc1cc(/C=C2\CN(C(=O)C(=O)N3C/C(=C\c4cc(OC)c(OC)c(OC)c4)C(=O)/C(=C/c4cc(OC)c(OC)c(OC)c4)C3)C/C(=C\c3cc(OC)c(OC)c(OC)c3)C2=O)cc(OC)c1OC
Activity [1]: 38.2%
Activity [2]: 50.5%
Activity [3]: 30.3%
Activity (EL4): 33.8%
Activity [4]: 67.6%
Activity (Raji): 55.7%
Activity (Ramos): 65.1%
Activity (BJAB): 60.9%
Activity (YT): 13%
Activity (MCF7): 43.2%
Activity [5]: 4.7%
Activity (HCC70): 7.3%
Activity [6]: 7.6%
Activity (DU-145): 41.3%
Activity [7]: 3.4%
Activity (LAPC4): 9.7%
Activity (HS27): 15.4%
Ratio IC50 (MOLT-4 [8]): 13.5
Ratio IC50 (MOLT-4 [9]): 63.8
Ratio IC50 (COLO 205 [10]): 121
Ratio IC50 (RPMI-8226): 1418
IC50 [11]: 47 nM
IC50 (CCRF-CEM [12]): 325 nM
IC50 (HeLa): 246 nM
IC50 (L1210): 182 nM
IC50 [13]: 60 nM
IC50 (COLO 205 [14]): 70 nM
IC50 (HCC 2998): 100 nM
IC50 [15]: 70 nM
IC50 (KM12): 60 nM
IC50 (SW-620): 30 nM
IC50 (HL-60(TB)): 70 nM
IC50 (K562): 30 nM
IC50 [16]: 20 nM
IC50 (SR): 20 nM
Activity (Jurkat): 78.7%
Activity (CCRF-CEM [17]): 84.1%

COc1ccc(/C=C2/CN(C(=O)CC(=O)N3C/C(=C\c4ccc(OC)c(OC)c4)C(=O)/C(=C/c4ccc(OC)c(OC)c4)C3)C/C(=C\c3ccc(OC)c(OC)c3)C2=O)cc1OC
Activity [1]: 31%
Activity [2]: 51.6%
Activity [3]: 2.6%
Activity (EL4): 43.7%
Activity [4]: 63.9%
Activity (Raji): 50.8%
Activity (Ramos): 88.6%
Activity (BJAB): 61%
Activity (YT): 32.3%
Activity (MCF7): 23%
Activity [5]: 1.8%
Activity (HCC70): 2.1%
Activity [6]: 6.1%
Activity (DU-145): 67.4%
Activity [7]: 2%
Activity (LAPC4): 20.6%
Activity (HS27): 6.4%
Activity (CCRF-CEM [18]): 3.9%
Activity (CCRF-CEM [19]): 23.3%
viability at 1 µM (CCRF-CEM [20]): 2.5%
Activity (CCRF-CEM [21]): 70.2%
Activity (CCRF-CEM [22]): 0%
Activity (CCRF-CEM [23]): 0%
Activity (CCRF-CEM [24]): 87.7%
Activity (CCRF-CEM [25]): 12.3%
Activity (CCRF-CEM [26]): Active
IC50 [11]: 388 nM
IC50 (CCRF-CEM [12]): 348 nM
IC50 (HeLa): 370 nM
IC50 (L1210): 378 nM
Activity (Jurkat): 83.9%
Activity (CCRF-CEM [17]): 77.6%

COc1ccc(/C=C2\CN(C(=O)C(=O)N3C/C(=C\c4ccc(OC)c(OC)c4)C(=O)/C(=C/c4ccc(OC)c(OC)c4)C3)C/C(=C\c3ccc(OC)c(OC)c3)C2=O)cc1OC
Activity [1]: 33%
Activity [2]: 50.9%
Activity [3]: 31.8%
Activity (EL4): 46.5%
Activity [4]: 60.7%
Activity (Raji): 56.3%
Activity (Ramos): 87.4%
Activity (BJAB): 62.8%
Activity (YT): 39.2%
Activity (MCF7): 17.7%
Activity [5]: 4.6%
Activity (HCC70): 3.9%
Activity [6]: 5.8%
Activity (DU-145): 45.7%
Activity [7]: 38.2%
Activity (LAPC4): 35.4%
Activity (HS27): 10.2%
Activity (CCRF-CEM [18]): 33.8%
Activity (CCRF-CEM [19]): 38%
viability at 1 µM (CCRF-CEM [20]): 15.4%
Activity (CCRF-CEM [21]): 12.8%
Activity (CCRF-CEM [22]): 0%
Activity (CCRF-CEM [23]): 0%
Activity (CCRF-CEM [24]): 91%
Activity (CCRF-CEM [25]): 9%
Activity (CCRF-CEM [26]): Active
IC50 [11]: 779 nM
IC50 (CCRF-CEM [12]): 4360 nM
IC50 (HeLa): 4430 nM
IC50 (L1210): 6310 nM
Activity (Jurkat): 84.8%
Activity (CCRF-CEM [17]): 88.1%

COc1cc(/C=C2/CN(C(=O)CC(=O)N3C/C(=C\c4cc(OC)c(OC)c(OC)c4)C(=O)/C(=C/c4cc(OC)c(OC)c(OC)c4)C3)C/C(=C\c3cc(OC)c(OC)c(OC)c3)C2=O)cc(OC)c1OC
Ratio IC50 (MOLT-4 [8]): 14.2
Ratio IC50 (MOLT-4 [9]): 66.8
Ratio IC50 (COLO 205 [10]): 141
Ratio IC50 (RPMI-8226): 1890
IC50 [11]: 60 nM
IC50 (CCRF-CEM [12]): 284 nM
IC50 (HeLa): 216 nM
IC50 (L1210): 214 nM
IC50 [13]: 50 nM
IC50 (COLO 205 [14]): 60 nM
IC50 (HCC 2998): 100 nM
IC50 [15]: 30 nM
IC50 (KM12): 40 nM
IC50 (SW-620): 50 nM
IC50 (HL-60(TB)): 40 nM
IC50 (K562): 30 nM
IC50 [16]: 50 nM
IC50 (SR): 10 nM
